Results gathered from unrelated publications.
CDK4 with cyclin D1: Cyclin-dependent kinase 4, with cyclin D1 (CDK4, Homo sapiens, UniProt P11802)
CDK4: Cyclin-dependent kinase 4 (CDK4, Homo sapiens, UniProt P11802)
CDK4 with cyclin D3: Cyclin-dependent kinase 4, with cyclin D3 (CDK4, Homo sapiens, UniProt P11802)

| Structure (SMILES) | target | observed | action | method | tested at | quantity | result |
| --- | --- | --- | --- | --- | --- | --- | --- |
| COc1ccc2[nH]c3c4[nH]c5ccc(OC)cc5c4c4c(c3c2c1)C(=O)NC4=O | CDK4 with cyclin D1 | binding |  |  | 1 µM | remaining binding | 82% |
| CNS(=O)(=O)c1ccc(Nc2ncc(C(F)(F)F)c(N3CCC[C@](C)(O)C3)n2)c(C)c1 | CDK4 with cyclin D1 | binding |  | competition with immobilised ligand | 1 µM | remaining binding | 46% |
| CN1CCN(C(=O)c2ccc(NC(=O)Nc3ccc(N(C)c4ccnc(Nc5ccc(CS(C)(=O)=O)cc5)n4)cc3)cc2)CC1 | CDK4 | binding |  |  | 1 µM | remaining binding | 83% |
| CCCCC(=O)Nc1ccc(-c2ccc3ncn(CCC)c(=O)c3c2)cn1 | CDK4 | binding |  | competition with immobilised ligand | 0.5 µM | remaining binding | 100% |
| C=CC(=O)N1CCC([C@@H]2CCNc3c(C(N)=O)c(-c4ccc(Oc5ccccc5)cc4)nn32)CC1 | CDK4 with cyclin D3 | enzyme activity | inhibitor |  | 1 µM | inhibition | 0% |
| C1=C/COCc2cc(ccc2OCCN2CCCC2)Nc2nccc(n2)-c2cccc(c2)COC/1 | CDK4 with cyclin D1 | binding |  |  | 0.1 µM | remaining binding | 48% |
| CC#CC(=O)N1CCC[C@H]1c1nc(-c2ccc(C(=O)Nc3ccccn3)cc2)c2c(N)nccn12 | CDK4 with cyclin D3 | enzyme activity | inhibitor |  | 1 µM | inhibition | 0% |
| C[C@]1(O)CCCN(c2nc(Nc3ccc(S(=O)(=O)N[C@H]4CC[C@H](CN5CCN(c6ccc(C7CCC(=O)NC7=O)cc6F)CC5)CC4)cc3Cl)ncc2C(F)(F)F)C1 (some centres unmarked) | CDK4 with cyclin D1 | binding |  | competition with immobilised ligand | 1 µM | remaining binding | 91% |
| Cc1ccc(NC(=O)c2ccnc(C(F)(F)F)c2)cc1-c1cc(OCCO)nc(N2CCOCC2)c1 | CDK4 with cyclin D3 | binding |  |  | 1 µM | remaining binding | 100% |
| CO[C@@H]1[C@H](N(C)C(=O)c2ccccc2)C[C@H]2O[C@]1(C)n1c3ccccc3c3c4c(c5c6ccccc6n2c5c31)C(=O)NC4 | CDK4 with cyclin D3 | enzyme activity | inhibitor |  | 1 µM | inhibition | 2% |
| C[C@]1(O)CCCN(c2nc(Nc3ccc(S(=O)(=O)N[C@H]4CC[C@H](CN5CCN(c6ccc(C7CCC(=O)NC7=O)cc6F)CC5)CC4)cc3F)ncc2C(F)(F)F)C1 (some centres unmarked) | CDK4 with cyclin D1 | binding |  | competition with immobilised ligand | 1 µM | remaining binding | 97% |
